CSN deneddyl inh: inhibitors of human CSN-mediated cullin deneddylation | inhibition, % at 12.5 µM | Purified CSN, SCF-Nedd8-OG deneddylation, fluorescence polarization | Q92905 | AID 651999 | actives 0.38% (n = 360,000);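 active = pattern-corrected inhibition above about 35%, with an unprinted fluorescence ratio check between 0.5 and 1.5, limit read from the data, passing the limit was not always enough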;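 also: 0% = enzyme with substrate and 100% = substrate without enzyme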
Target sequence (Q92905 whole entry, looked up, one chain of several): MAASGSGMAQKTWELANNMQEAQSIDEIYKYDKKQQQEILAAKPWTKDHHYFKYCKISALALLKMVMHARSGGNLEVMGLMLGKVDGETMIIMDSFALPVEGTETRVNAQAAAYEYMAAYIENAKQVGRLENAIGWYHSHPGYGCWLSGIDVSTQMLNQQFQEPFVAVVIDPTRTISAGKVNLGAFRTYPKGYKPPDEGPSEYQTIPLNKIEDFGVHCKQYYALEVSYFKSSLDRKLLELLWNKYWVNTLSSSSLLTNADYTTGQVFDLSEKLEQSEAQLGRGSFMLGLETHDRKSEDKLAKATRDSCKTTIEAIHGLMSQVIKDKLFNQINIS
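Schedule: reaction 90 min, room temperature / Assay system: HEK293T-derived human Csn5 enzyme / Input: Csn5 at 0.24 nM final / Measure: inhibition of Csn5 cleavage, % / Control set: substrate-only high control, full reaction low control / Technique: fluorescence polarization of the substrate / Buffer or medium: Tris/NaCl/DTT buffer, pH 7.5 / Reagent: SCFSkp2-Nedd8OG substrate at 10 nM final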
SUMO1-SIM PPI: alters human SUMO1 binding to SIM partners; P63165; SUMO1 binding to a labelled peptide, TR-FRET, 1 h; AID 602429; inhibition, % at 20 µM; actives 0.33% (n = 360,000); in the data active = inhibition above about 37%
Target sequence (P63165 whole entry, looked up): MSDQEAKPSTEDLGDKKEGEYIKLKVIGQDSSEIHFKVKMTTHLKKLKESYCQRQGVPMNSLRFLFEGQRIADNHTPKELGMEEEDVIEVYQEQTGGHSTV
MT1-MMP act inh: inhibitors of human MT1-MMP activation. P50281. HT1080 RFP-PRO-GFP cells, GFP/RFP ratio fluorescence, overnight; percent of plate control window, DMSO zero. GFP/RFP ratio change, % at 20 µM. actives 0.061% (n = 360,000). AID 651647;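 active = GFP/RFP ratio change of at least 30% with cell ATP level not reduced by more than half and red fluorescence within 50% of control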
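Assay system: HT1080 RFP-PRO-GFP cells. Benchmarks: DMSO vehicle wells and RFP-L50D-GFP reporter cell wells. Times: overnight cell settling, then overnight compound exposure, 37 °C, 5% CO2. Compound: 20 µM single dose, 1% DMSO. Read-out basis: GFP/RFP fluorescence ratio.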
SKN-1 block: inhibitors of C. elegans SKN-1 | actives 0.49% (n = 360,000) | inhibition, % at 21.8 µM | C. elegans VP596 Pgst-4::GFP/RFP ratio, acrylamide-induced, 24 h;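 active = interference check ratio from 0.5 to 1.5 plus GFP to RFP signal ratio inhibition reaching or exceeding a fixed threshold, cut at about 30% in these data, passing the limit was not always enough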
Rpn11 inh: inhibitors of human proteasome Rpn11 | actives 0.59% (n = 360,000) | inhibition, % at 20 µM | human 26S proteasome, Ub4-pepOG fluorescence polarization; 20S core pre-blocked with epoxomicin;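 active = inhibition at 20 µM, scaled to each plate's controls, above about 33%, limit read from the data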
DNMT1 block: DNMT1 (human) enzyme inhibition | AID 588458 | actives 0.83% (n = 360,000) | DNMT1 molecular beacon, Hinp1I cleavage, fluorescence | inhibition (reported as % activation of signal), % at 10 µM; in the data active = inhibition above about 50%
Rpn11 inh conf: confirmation of human proteasome Rpn11 inhibitors; purified human 26S proteasome, Ub4-pepOG fluorescence polarization; proteasome pretreated with epoxomicin; actives 29% (n = 1,900); shares compounds with Rpn11 inh; inhibition, % at 20 µM
MMP-2 inh: counter-screen for RPN11 inhibitors: inhibition of human MMP-2; shares compounds with Rpn11 inh; actives 4% (n = 1,900); inhibition, % at 20 µM; recombinant MMP-2, FRET peptide cleavage fluorescence;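 also: human MMP-2 activated beforehand with APMA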
Thrombin inh: blocks bovine thrombin, flagging nonselective RPN11 hits; shares compounds with Rpn11 inh; bovine thrombin cleavage of Ub4-pepOG, fluorescence polarization; inhibition, % at 20 µM; actives 13% (n = 1,900); AID 602333;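 active = mean inhibition at least 40% at 20 µM, or signal 3 deviations below plate average, so some actives read negative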;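 also: plate controls were thrombin with DMSO for no effect and buffer wells lacking thrombin for full effect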
The depositor's hits bear a star; nt = no result given. Only some compounds are listed: those with a hit (about 2.3% of all), similar ones and a draw of the others. Rule as the data show it, unless noted: active = inhibition above about 40%; inactive = the rest.

SMILES	CSN deneddyl inh	SUMO1-SIM PPI	MT1-MMP act inh	SKN-1 block	Rpn11 inh	DNMT1 block	Rpn11 inh conf	MMP-2 inh	Thrombin inh
[O-][n+]1cccc2cccc(O)c21	-1	-6	1	14	0	-5	nt	nt	nt
Cc1sc2nc(CSCC(=O)N(C)c3ccccc3)[nH]c(=O)c2c1C	6	4	-9	8	26	-2	nt	nt	nt
CCCCn1c(O)c(/C=C2\C=Nc3ccccc32)c(=O)[nH]c1=O	9	-18	-3	-8	42*	3	51*	-29	11
CC1(C(=O)Nc2cnc3ccccc3c2)CCN1Cc1ccccc1Cl (stereo not drawn)	2	-1	5	13	-2	-6	nt	nt	nt
O=C(NN1C(=O)/C(=C/C=C/c2ccco2)SC1=S)c1ccncc1	46	101*	5	24	77*	84*	123*	55*	54*
COc1cccc(C(=O)N(Cc2cccs2)C2CCS(=O)(=O)C2)c1 (stereo not drawn)	-2	-3	-2	5	-9	-2	nt	nt	nt
CC(=O)Nc1cccc(-c2ccnc3c2CC(C)(C(=O)NCc2ccncc2)O3)c1 (stereo not drawn)	-1	-2	5	14	-5	-2	nt	nt	nt
O=C(C[C@@H]1CC[C@@H]2[C@H](COC[C@H](O)CN2S(=O)(=O)c2ccccc2)O1)Nc1ccccc1	-4	0	-1	-5	nt	nt	nt	nt	nt
CCCCOc1ccc2c(c1)/C(=C(\C(Cl)=C(Cl)Cl)[N+](=O)[O-])N2	7	3	-19	10	37*	-1	-48	36	-62
CN1C(=O)/C(=C/C=C2/CCCN2C)N(C)C1=S	-4	-28	-4	3	47*	-2	56*	-34	37
O=C(CCCN1C(=O)/C(=C\c2cccs2)SC1=S)NNC(=O)c1cccnc1	-5	-22	5	16	166*	-4	3	13	-2
Cc1cccc(-c2csc(NC(=O)c3cnccn3)c2C(=O)OC(C)C)c1	-2	-1	-1	16	9	1	nt	nt	nt
COc1ccc(-c2ccc(/C=C3/C(=N)N4C=CSC4=NC3=O)o2)c([N+](=O)[O-])c1	-2	-2	11	7	41*	-16	3	-13	13
FC(F)(F)c1ccc2c(c1)n(Cc1ccccc1)c1[n+]2CCCCC1	7	-5	-14	0	54*	2	-11	3	-21
CCOC(=O)C[C@@H]1OC[C@H](C(C)C)N1S(=O)(=O)c1ccc(C)cc1	-4	6	3	7	nt	nt	nt	nt	nt
O=C(NN1C(=O)/C(=C/c2ccc(O)c([N+](=O)[O-])c2)SC1=S)c1ccccc1Cl	22	4	28	6	71*	-2	51*	-8	42*
CC(C)c1ccc2c(c1)C1Cc3ccccc3C1N2 (stereo not drawn)	14	-4	-50	2	57*	5	2	6	-3
COC(=O)[C@]12CCCCC=C1N(Cc1ccc(Cl)cc1Cl)C(=O)[C@H](CC(=O)N1CCCC1)C2	-3	4	-10	12	nt	nt	nt	nt	nt
COc1cc(/C=C2/SC(=S)N(Cc3ccccc3)C2=O)ccc1OCC(=O)O	11	-11	6	-4	30	1	nt	nt	nt
O=C(c1cccc(Br)c1)N1CCCc2ccccc21	0	-1	0	-2	1	-1	nt	nt	nt

Compound activity as filed in PubChem.
